# Key:
# [1] = Selectivity index, ratio of CC50 for human KB cells to IC50 for Plasmodium falciparum 3D7; type: functional
# KB = assay: Cytotoxicity against human KB cells; type: functional
# [2] = Selectivity index, ratio of CC50 for human KB cells to IC50 for Plasmodium falciparum VS1; type: functional
# [3] = Selectivity index, ratio of CC50 for human KB cells to IC50 for Plasmodium falciparum K1; type: functional
# Plasmodium falciparum [4] = assay: Antimalarial activity against chloroquine, pyrimethamine and cycloguanil-resistant Plasmodium falciparum VS1 after 24 hrs; type: functional, organism-based; conditions: VS1, 24 h
# Summary of the method: (§1)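 [³H]hypoxanthine incorporation assay. Compounds dissolved in DMSO and serially diluted in assay medium, final DMSO ≤0.01%. P. falciparum culture at 0.5% parasitaemia (65-75% ring stage), 2.5% haematocrit. Incubated 24 h at 37 °C in 5% CO₂, then [³H]hypoxanthine (0.1 µCi/well) added for a further 24 h. Incorporated radioactivity counted by scintillation. IC50 obtained by curve fitting. Chloroquine diphosphate used as standard.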
# Plasmodium berghei [5] = assay: Antiparasitemia activity against Plasmodium berghei infected mice (Mus musculus) at 30 mg/kg peroral dose for 4 days; type: functional; conditions: route oral
# Summary of the method: (§2)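 Peters' suppressive test: 20 g male CD-1 mice were infected iv with 2×10^6 P. berghei AS-parasitized erythrocytes. Compound was dosed orally, 0.2 mL, in standard suspending formula (0.5% Na carboxymethylcellulose, 0.5% benzyl alcohol, 0.4% Tween 80, 0.9% NaCl) at 2 h and on days 1–4 post-infection. Parasitaemia was read microscopically from Giemsa films on day 5 as % inhibition relative to the untreated group's arithmetic mean.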
# Plasmodium falciparum [6] = assay: Antimalarial activity against chloroquine,pyrimethamine-resistant Plasmodium falciparum K1 after 24 hrs; type: functional, organism-based; conditions: K1, 24 h; summary of the method: as §1
# Plasmodium falciparum [7] = assay: Antimalarial activity against drug-sensitive Plasmodium falciparum 3D7 after 24 hrs; type: functional, organism-based; conditions: 3D7, 24 h; summary of the method: as §1
# Plasmodium berghei [8] = assay: Antiparasitemia activity against Plasmodium berghei infected mice (Mus musculus) at 30 mg/kg subcutaneous dose for 4 days; type: functional
# Summary of the method: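 Male CD-1 outbred mice (20 g), infected intravenously with 2×10^6 P. berghei AS parasitized red cells, received subcutaneous 0.2 mL doses in 10% DMSO/0.05% Tween 80 in water at 2 h (day 0) and on days 1, 2, 3 and 4. Day-5 Giemsa blood smears were counted microscopically, and mean group parasitaemia was expressed as % inhibition versus untreated mice.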
# Plasmodium berghei [9] = assay: Antiparasitemia activity against Plasmodium berghei infected mice (Mus musculus) at 100 mg/kg peroral dose for 4 days; type: functional; conditions: route oral; summary of the method: as §2
# Plasmodium berghei [10] = assay: Antiparasitemia activity against Plasmodium berghei infected mice (Mus musculus) at 100 mg/kg intravenous dose for 4 days; type: functional
# Summary of the method: (§3)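 CD-1 outbred male mice (20 g) were infected intravenously with 2×10^6 P. berghei AS parasitized red cells. Drug in 5% dextrose was given iv, 0.2 mL, at 2 h (day 0) and on days 1, 2, 3 and 4 post-infection. Day-5 Giemsa-stained blood films were counted, and results were expressed as % inhibition of mean group parasitaemia versus the untreated group.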
# Plasmodium berghei [11] = assay: Antiparasitemia activity against Plasmodium berghei infected mice (Mus musculus) at 10 mg/kg intravenous dose for 4 days; type: functional; summary of the method: as §3
Structure (SMILES),Ratio CC50/IC50 [1],CC50 (KB),Ratio CC50/IC50 [2],Ratio CC50/IC50 [3],IC50 (Plasmodium falciparum [4]),Activity (Plasmodium berghei [5]),IC50 (Plasmodium falciparum [6]),IC50 (Plasmodium falciparum [7]),Activity (Plasmodium berghei [8]),Activity (Plasmodium berghei [9]),Activity (Plasmodium berghei [10]),Activity (Plasmodium berghei [11])
ONc1ncnc2[nH]cnc12,199,1490 µM,267,146,5.57 µM,3.9%,10.2 µM,7.48 µM,1.8%,,,
Nc1nc2c(ncn2[C@@H]2O[C@H](CO)[C@@H](O)[C@H]2O)/c(=N\OCc2ccccc2)[nH]1,,,,,126 µM,,,183 µM,,,,
CON(C)c1nc(N)nc2c1ncn2[C@@H]1O[C@H](CO)[C@@H](O)[C@H]1O,,,,,> 306 µM,,> 306 µM,> 306 µM,,,,
OC[C@H]1O[C@@H](n2cnc3c(NNc4ccccc4)ncnc32)[C@H](O)[C@@H]1O,7.68,109 µM,9.9,,11 µM,,,14.2 µM,,,,
CON(C)c1ncnc2c1ncn2[C@@H]1O[C@H](CO)[C@@H](O)[C@H]1O,<1,15.3 µM,<1,1.2,25.2 µM,,12.5 µM,21.8 µM,,,,
CO/N=c1/[nH]cnc2[nH]cnc12,12.7,1260 µM,2.1,3.6,> 606 µM,,354 µM,98.9 µM,,,,
CO/N=c1/[nH]c(N)nc2[nH]cnc12,,,,,> 555 µM,,435 µM,428 µM,,,,
CN(N)c1nc(N)nc2c1ncn2[C@@H]1O[C@H](CO)[C@@H](O)[C@H]1O,533,1480 µM,5008,410,0.29 µM,12.3%,3.6 µM,2.27 µM,28.3%,4.8%,14%,
Nc1nc2c(ncn2[C@@H]2O[C@H](CO)[C@@H](O)[C@H]2O)/c(=N\O)[nH]1,17.5,281 µM,21.1,25.9,13.3 µM,,10.8 µM,16 µM,,,,
C=CCO/N=c1/[nH]cnc2c1ncn2[C@@H]1O[C@H](CO)[C@@H](O)[C@H]1O,,,,,34 µM,,,3.31 µM,,,,
NNc1ncnc2c1ncn2[C@@H]1O[C@H](CO)[C@@H](O)[C@H]1O,<1,2.26 µM,<1,<1,7.92 µM,,7.48 µM,13.3 µM,,,,
CN(N)c1ncnc2[nH]cnc12,,,,,419 µM,,478 µM,508 µM,,,,
CO/N=c1/[nH]c(N)nc2c1ncn2[C@@H]1O[C@H](CO)[C@@H](O)[C@H]1O,3.4,784 µM,3.5,4.3,225 µM,,184 µM,232 µM,,,,
CO/N=c1/[nH]cnc2c1ncn2[C@@H]1O[C@H](CO)[C@@H](O)[C@H]1O,<1,6.16 µM,<1,<1,9.87 µM,,20.6 µM,11.4 µM,,,,
CN(N)c1ncnc2c1ncn2[C@@H]1O[C@H](CO)[C@@H](O)[C@H]1O,1.4,101 µM,4.5,2.9,22.5 µM,,35.4 µM,72.7 µM,,,,
NNc1nc(N)nc2c1ncn2[C@@H]1O[C@H](CO)[C@@H](O)[C@H]1O,134,1360 µM,112,136,12.2 µM,22.3%,10 µM,10.2 µM,14%,26.8%,43.9%,
OC[C@H]1O[C@@H](n2cnc3/c(=N\O)[nH]cnc32)[C@H](O)[C@@H]1O,3.8,44.3 µM,5.2,6.4,8.56 µM,,6.9 µM,11.6 µM,,,,
NNc1ncnc2[nH]cnc12,2.1,49.3 µM,2.6,2.2,18.8 µM,,22.1 µM,23.1 µM,,,,
CN(N)c1nc(N)nc2[nH]cnc12,,,,,> 558 µM,,> 558 µM,> 558 µM,,,,
COc1cc([C@@H]2c3cc4c(cc3[C@H](O)[C@H]3COC(=O)[C@H]23)OCO4)cc(OC)c1OC [PODOFILOX],,0.048 µM,,,,,,,,,,
OC[C@H]1O[C@@H](n2cnc3/c(=N\OCc4ccccc4)[nH]cnc32)[C@H](O)[C@@H]1O,67.6,889 µM,62.6,,14.2 µM,,,13.2 µM,,,,
CON(C)c1ncnc2[nH]cnc12,,,,,> 613 µM,,> 613 µM,> 613 µM,,,,
Nc1nc2[nH]cnc2/c(=N\O)[nH]1,1.6,45 µM,2.7,5,16.8 µM,,9.03 µM,27.8 µM,,,,
CCc1nc(N)nc(N)c1-c1ccc(Cl)cc1 [PYRIMETHAMINE],,,,,,100%,,,100%,,,
c1ccc(CO/N=c2/[nH]cnc3[nH]cnc23)cc1,,,,,352 µM,,,400 µM,,,,
CCN(CC)CCCC(C)Nc1ccnc2cc(Cl)ccc12 (centres undefined) [CHLOROQUINE],,187 µM,,,,,,,,,,100%
NNc1nc(N)nc2[nH]cnc12,5.3,1000 µM,11.2,9.2,89.3 µM,,109 µM,189 µM,,,,
c1ccc(NNc2ncnc3[nH]cnc23)cc1,8.64,167 µM,8.43,,19.8 µM,,,19.3 µM,,,,

# Reference: ChEMBL document CHEMBL1149611, “Anti-malarial activity of N6-modified purine analogues” (Bioorg Med Chem, 2007)
